Compounds with a hit are over-represented: about 1.6% of the library has one in this group of screens.
MT1-MMP act inh – inhibitors of human MT1-MMP activation | P50281 | HT1080 RFP-PRO-GFP cells, GFP/RFP ratio fluorescence, overnight; percent of plate control window, DMSO zero | GFP/RFP ratio change, % at 20 µM | 0.061% of 360,000 active | AID 651647;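 active = GFP/RFP ratio change of at least 30% with cell ATP level not reduced by more than half and red fluorescence within 50% of control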
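Material: RFP-PRO-GFP reporter HT1080 cells. Dosing: single-point 20 µM compound, 1% DMSO. Controls: DMSO and RFP-L50D-GFP cell wells. Timing: cells overnight before dosing, compound overnight, 37 °C, 5% CO2. Measure: GFP/RFP fluorescence ratio.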
Rin1 Abl inh – inhibitors of human Rin1-Abl protein interaction | P00519+Q13671 | TR-FRET Rin1/Abl binding, biochemical | inhibition, % at 7.35 µM | 0.4% of 360,000 active | AID 588664; in the data active = inhibition above about 5%, passing the limit was not always enough
Target sequence (P00519 whole entry, looked up): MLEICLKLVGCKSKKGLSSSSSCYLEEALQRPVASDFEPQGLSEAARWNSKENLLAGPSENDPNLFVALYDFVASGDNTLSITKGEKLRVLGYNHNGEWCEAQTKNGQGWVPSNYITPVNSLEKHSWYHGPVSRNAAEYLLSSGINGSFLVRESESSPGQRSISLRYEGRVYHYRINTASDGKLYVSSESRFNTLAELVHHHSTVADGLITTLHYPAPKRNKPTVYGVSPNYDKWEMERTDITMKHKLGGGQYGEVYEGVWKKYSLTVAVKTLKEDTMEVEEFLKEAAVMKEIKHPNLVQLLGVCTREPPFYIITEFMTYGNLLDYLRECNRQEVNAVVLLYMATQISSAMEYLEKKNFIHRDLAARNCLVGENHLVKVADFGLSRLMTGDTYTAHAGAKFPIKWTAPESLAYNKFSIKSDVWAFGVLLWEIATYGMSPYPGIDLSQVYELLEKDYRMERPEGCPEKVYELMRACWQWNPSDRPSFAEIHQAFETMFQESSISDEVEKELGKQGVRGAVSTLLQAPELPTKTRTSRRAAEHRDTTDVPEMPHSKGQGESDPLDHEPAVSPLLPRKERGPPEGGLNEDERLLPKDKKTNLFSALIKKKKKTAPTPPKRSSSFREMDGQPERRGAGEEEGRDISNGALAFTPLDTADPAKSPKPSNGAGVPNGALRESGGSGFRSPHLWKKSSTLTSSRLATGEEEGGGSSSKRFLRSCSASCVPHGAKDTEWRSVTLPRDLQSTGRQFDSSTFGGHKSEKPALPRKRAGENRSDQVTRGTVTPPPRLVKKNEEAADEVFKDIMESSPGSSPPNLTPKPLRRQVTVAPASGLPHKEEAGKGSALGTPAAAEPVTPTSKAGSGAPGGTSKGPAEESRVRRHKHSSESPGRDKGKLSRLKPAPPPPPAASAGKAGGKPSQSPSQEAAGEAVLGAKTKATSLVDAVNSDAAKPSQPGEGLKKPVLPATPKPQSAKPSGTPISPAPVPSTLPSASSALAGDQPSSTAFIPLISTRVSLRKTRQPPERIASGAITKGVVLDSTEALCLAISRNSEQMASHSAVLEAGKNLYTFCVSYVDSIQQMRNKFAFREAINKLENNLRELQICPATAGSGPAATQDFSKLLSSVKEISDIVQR
Target sequence (Q13671 whole entry, looked up): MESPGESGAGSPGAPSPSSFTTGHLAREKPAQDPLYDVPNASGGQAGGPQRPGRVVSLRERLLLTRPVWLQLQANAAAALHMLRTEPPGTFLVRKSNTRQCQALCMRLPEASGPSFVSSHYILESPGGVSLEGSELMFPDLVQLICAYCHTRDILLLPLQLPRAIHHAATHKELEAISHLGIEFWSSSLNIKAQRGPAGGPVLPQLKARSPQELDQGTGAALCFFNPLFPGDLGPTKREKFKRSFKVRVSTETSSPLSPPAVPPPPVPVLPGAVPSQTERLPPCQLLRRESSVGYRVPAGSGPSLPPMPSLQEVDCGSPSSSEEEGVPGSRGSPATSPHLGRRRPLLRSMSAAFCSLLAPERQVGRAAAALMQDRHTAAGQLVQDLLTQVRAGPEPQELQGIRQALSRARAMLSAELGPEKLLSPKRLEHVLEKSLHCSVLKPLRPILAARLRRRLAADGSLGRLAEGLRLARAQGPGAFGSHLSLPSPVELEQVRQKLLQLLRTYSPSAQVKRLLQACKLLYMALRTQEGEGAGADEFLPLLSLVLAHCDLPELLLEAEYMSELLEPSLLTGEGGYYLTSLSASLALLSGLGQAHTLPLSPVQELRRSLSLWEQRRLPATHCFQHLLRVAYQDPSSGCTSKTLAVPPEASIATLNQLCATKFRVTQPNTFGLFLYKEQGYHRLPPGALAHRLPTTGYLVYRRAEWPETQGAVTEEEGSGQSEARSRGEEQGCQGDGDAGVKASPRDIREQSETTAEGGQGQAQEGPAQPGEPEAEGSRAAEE
SKN-1 block – C. elegans SKN-1 inhibition; inhibition, % at 21.8 µM; 0.49% of 360,000 active; AID 624304; C. elegans VP596 Pgst-4::GFP/RFP ratio, acrylamide-induced, 24 h;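 active = interference check ratio from 0.5 to 1.5 plus GFP to RFP signal ratio inhibition reaching or exceeding a fixed threshold, cut at about 30% in these data, passing the limit was not always enough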
Tb MetRS inh – Trypanosoma brucei MetRS inhibition. purified T. brucei MetRS, ATP depletion, Kinase-Glo luminescence. inhibition, % at 11.9 µM. 0.4% of 360,000 active. AID 624268;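 active = inhibition above a per-plate cutoff of the control wells' mean inhibition plus 3 SD, cut at about 5.5% in these data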;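 note: 0% = DMSO wells median and 100% = median of wells with control inhibitor compound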
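System: purified T. brucei MetRS enzyme / Detection: Kinase-Glo luciferase luminescence reporting remaining unconsumed ATP / Medium: HEPES buffer with MgCl2, KCl, DTT, spermine, BSA, pyrophosphatase / Replication: singlicate, one well per compound / Evaluation: percent inhibition relative to median high and low control wells / Schedule: 2 h aminoacylation at 25 °C after 15 min preincubation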
Arr AP2 block – blocks beta-arrestin peptide binding to AP2 adaptin; FITC-arrestin peptide / GST-AP2 beads, flow cytometry; AP2 beta2 appendage carries R879A mutation; inhibition, % at 10 µM; 0.31% of 340,000 active; AID 504490;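 active = inhibition above a set limit, near 3 SD of compounds lacking own fluorescence, cut at about 54% in these data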;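 note: plate controls were DMSO wells for no effect and 5 µM unlabelled arrestin peptide for full effect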
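Assay system: GST-AP2 R879A bound to glutathione beads, E. coli-expressed; Medium: PBS with 0.05% Tween 20 and 0.1% BSA; Also added: fluorescein-tagged arrestin peptide at 50 nM final; Timing: 12 min plus 1 h, RT; Measured by: flow cytometry, FL1 (488/535 nm); Evaluation: percent drop in bead-associated FITC signal.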
Arr-AP2 CP1 – inhibitors of human beta-arrestin and AP2 interaction. inhibition, % at 10 µM. 2% of 1,300 active. GST-AP2 beads, FITC arrestin peptide binding, flow cytometry; GST-fused beta2-adaptin appendage, R879A mutant. shares compounds with Arr AP2 block;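 active = inhibition above a set limit, roughly 3 SD of non-fluorescent compound noise, cut at about 38% in these data; inactive = inhibition at or below that limit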;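 note: loss of bead fluorescence from 50 nM FITC arrestin peptide bound to appendage; 0% = negative control wells and 100% = excess unlabelled arrestin peptide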
GST-FITC bead – counter-screen for beta-arrestin AP2 inhibitors: GST-GSH bead binding. inhibition, % at 10 µM. GST-fluorescein binding to GSH beads, fluorescence. shares compounds with Arr AP2 block. 2% of 1,300 active. AID 588338;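 active = inhibition above 50%, about 3 SD of the inhibition seen with non-fluorescent compounds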;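 note: fluorescein maleimide labelled GST captured on 4 micron glutathione beads; higher means more loss of bead fluorescence from quenching or blocked binding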
An asterisk follows results filed as active.

For O=C(CSc1nc(O)c(C(c2ccccc2)c2ccccc2)c(=O)[nH]1)N1CCOCC1 the results were MT1-MMP act inh -1, Rin1 Abl inh 0, SKN-1 block -8, Tb MetRS inh -1, Arr AP2 block 68*, Arr-AP2 CP1 -17 and GST-FITC bead -6.
`COC(=O)c1cc(OC)c(OC)cc1NC(=O)C(C)Sc1ccc(C)cc1` (stereo not given) gave MT1-MMP act inh 3, Rin1 Abl inh -1, SKN-1 block 11, Tb MetRS inh 0 and Arr AP2 block 22.
For CN1C(=O)NC(c2ccc(O)cc2)C2=C1CN(c1cccc3ccccc13)C2=O (stereo not given) the results were MT1-MMP act inh -12, Rin1 Abl inh 0, SKN-1 block 5, Tb MetRS inh 0, Arr AP2 block -4, Arr-AP2 CP1 -6 and GST-FITC bead 6.
Screening COc1cccc(CNC(=O)[C@@H]2CCCN2)c1 returned MT1-MMP act inh 1, SKN-1 block 4 and Tb MetRS inh 0.
Screening CC(=O)Nc1ccc(S(=O)(=O)N2c3ccccc3NC(=O)CC2C)c(Cl)c1 (stereo not given) returned MT1-MMP act inh 0, Rin1 Abl inh 1, SKN-1 block 6, Tb MetRS inh -1, Arr AP2 block 54*, Arr-AP2 CP1 -18 and GST-FITC bead -1.
For CCn1c(=O)n(CC(=O)Nc2ccc(F)cc2)c(=O)c2ccccc21 the results were MT1-MMP act inh 2, Rin1 Abl inh 3, SKN-1 block -1, Tb MetRS inh -1, Arr AP2 block 12, Arr-AP2 CP1 -2 and GST-FITC bead -10.
O=C(Nc1cccc(F)c1)Nc1cnccn1 was read as MT1-MMP act inh -4, Rin1 Abl inh 4, SKN-1 block -1, Tb MetRS inh 0, Arr AP2 block 1, Arr-AP2 CP1 -7 and GST-FITC bead -6.
For O=C(NCc1cccc(F)c1)Nc1nnc([C@H]2C[C@H](O)[C@@H](CO)O2)s1 the results were MT1-MMP act inh 2, Rin1 Abl inh 1, SKN-1 block 5 and Tb MetRS inh 0.
Screening COc1ccc(S(=O)(=O)NC2CCCCC2)cc1-n1cnnn1 returned MT1-MMP act inh -2, Rin1 Abl inh 4, SKN-1 block 3, Tb MetRS inh -1, Arr AP2 block 56*, Arr-AP2 CP1 -6 and GST-FITC bead -9.
`COc1ccc(Nc2nc(OC)nc(OC)n2)cc1` gave MT1-MMP act inh -3, Rin1 Abl inh -1, SKN-1 block 30, Tb MetRS inh -1 and Arr AP2 block 9.
`COc1ccc(C(=O)C2CCCN(C(=O)C3=CCCC3)C2)cc1OC` (stereo not given) gave MT1-MMP act inh 1, Rin1 Abl inh 0, SKN-1 block 1, Tb MetRS inh 0, Arr AP2 block 59* and Arr-AP2 CP1 -10.
For COc1cccc(CN(C)c2nc(-c3cccs3)nc3ccccc23)c1 the results were MT1-MMP act inh -10, Rin1 Abl inh 0, SKN-1 block 3, Tb MetRS inh 0, Arr AP2 block 55*, Arr-AP2 CP1 -11 and GST-FITC bead -3.
COc1ccccc1-c1noc2c1C(=O)N(Cc1cn(Cc3ccccc3)nn1)CC2 was read as MT1-MMP act inh 3, Rin1 Abl inh -1, SKN-1 block -20 and Tb MetRS inh 0.
For O=[N+]([O-])c1cc(S(=O)(=O)N2CCCC2)ccc1N/N=C/c1ccncc1 the results were MT1-MMP act inh 6, Rin1 Abl inh -3, SKN-1 block 8, Tb MetRS inh 1 and Arr AP2 block -23.
`CCNC(=S)/N=C(\N)Nc1nc(C)c2cc(C)ccc2n1` gave MT1-MMP act inh -6, Rin1 Abl inh -2, SKN-1 block -1, Tb MetRS inh 1, Arr AP2 block 64*, Arr-AP2 CP1 -7 and GST-FITC bead 1.
CC(=O)OC(COc1ccccc1)Cn1cnc2ccccc21 (stereo not given) was read as MT1-MMP act inh 5, Rin1 Abl inh 2, SKN-1 block -4, Tb MetRS inh 0, Arr AP2 block 55*, Arr-AP2 CP1 -6 and GST-FITC bead -12.
CCCCn1c(=N)n(CCOc2ccc(C)cc2)c2ccccc21 was read as MT1-MMP act inh -10, Rin1 Abl inh 0, SKN-1 block 8, Tb MetRS inh -1, Arr AP2 block 73*, Arr-AP2 CP1 -4 and GST-FITC bead -3.
`Cc1ccccc1S(=O)(=O)NC(=O)C1(C)CCN1C(=O)Cc1ccccc1Cl` (stereo not given) gave MT1-MMP act inh -4, Rin1 Abl inh -3, SKN-1 block 18 and Tb MetRS inh 0.
Screening CCC(C)NC(=O)C1CCC(CNS(=O)(=O)c2cccc3nsnc23)CC1 (stereo not given) returned MT1-MMP act inh 1, Rin1 Abl inh 2, SKN-1 block 12, Tb MetRS inh 0, Arr AP2 block 54*, Arr-AP2 CP1 2 and GST-FITC bead 1.
`O=C(NCCc1ccc(S(=O)(=O)N2CCCC2)cc1)c1cccs1` gave MT1-MMP act inh 0, Rin1 Abl inh 4, SKN-1 block -5, Tb MetRS inh 0, Arr AP2 block 87*, Arr-AP2 CP1 1 and GST-FITC bead 1.
For COc1ccc(-c2nc(CCl)cs2)cc1OC the results were MT1-MMP act inh -2, Rin1 Abl inh 1, SKN-1 block 1, Tb MetRS inh -1, Arr AP2 block 54*, Arr-AP2 CP1 -7 and GST-FITC bead -5.
For O=C(CC(=O)c1ccccc1)Nc1ccc(Cl)cc1 the results were MT1-MMP act inh 13, Rin1 Abl inh 0, SKN-1 block 2, Tb MetRS inh 0, Arr AP2 block 8, Arr-AP2 CP1 3 and GST-FITC bead 7.
For CC(C)(C)[C@H]1C=C(C(=O)NCc2ccccc2)O[C@@H](OCCCCO)C1 the results were MT1-MMP act inh 3, Rin1 Abl inh 0, SKN-1 block 8, Tb MetRS inh 0 and Arr AP2 block 13.
CCOC(=O)c1cc2c(ccn2C)n1Cc1ccc(Cl)cc1 was read as MT1-MMP act inh -6, Rin1 Abl inh -3, SKN-1 block 7, Tb MetRS inh 0, Arr AP2 block 54*, Arr-AP2 CP1 -9 and GST-FITC bead -2.
For CCc1nc2c(OCC=C(C)C)cccn2c1N(C)C(=O)c1ccc(OC)cc1 the results were MT1-MMP act inh 4, Rin1 Abl inh -3, SKN-1 block 20 and Tb MetRS inh 0.
